Reference: ChEMBL document CHEMBL4257467, “Synthesis and pharmaceutical characterization of site specific mycophenolic acid-modified Xenopus glucagon-like peptide-1 analogs” (Medchemcomm, 2018)
pEC50: −log10 of the molar value. Activity calls are given as the source filed them. *1 amine or outer side, *2 acyl side, *3 side chain or, on linkers, in order; H or OH if unused. Side-chain parts run from the residue outwards. The star is where a group is joined. Mycophenolyl = COc1c(C)c2c(c(O)c1C/C=C(\C)CCC(=O)*)C(=O)OC2; γGlu = O=C(O)[C@H](CCC(=O)[*:2])N[*:1]; Ahx = NCCCCCC(=O)O

What was measured:
[1] = biological target: Glucagon-like peptide 1 receptor (Homo sapiens, UniProt P43220); test: Agonist activity at human GLP1 receptor expressed in HEK293 cells assessed as increase in cAMP level after 30 mins by HTRF method; assay type: functional, cell-based
Procedure, shortened: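 HEK293 cells stably expressing human GLP-1 receptor, thawed, suspended in DMEM with 20 mM HEPES, 2 mM L-Glu, 0.5% FBS, 1% pen-strep. Compounds dissolved in DMSO, diluted in assay buffer to 1 × 10−13–1 × 10−6 M final, 30 min at 37 °C in 5% CO2. cAMP read by HTRF. EC50 as means ± SD of three individual experiments, n = 3.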

Mus musculus [2] = test: Antidiabetic activity in Kunming mouse assessed as reduction in blood glucose level at 25 nmol/kg, ip pretreated for 30 mins followed by glucose-challenge and measured after 15 to 120 mins by IPGTT; assay type: functional, organism-based
Procedure, shortened: (§1)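 Male Kunming mice (20–25 g, n = 6) fasted overnight. Peptide or saline 25 nmol kg−1 ip at −30 min, ip glucose 2 g kg−1 at 0 min. Tail-vein blood glucose by glucometer at −30, 0, 15, 30, 60 and 120 min. Glucose AUC0–120min calculated; means ± SD.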

Mus musculus [3] = test: Antidiabetic activity in Kunming mouse assessed as reduction in blood glucose AUC at 25 nmol/kg, ip pretreated for 30 mins followed by glucose-challenge and measured after 15 to 120 mins by IPGTT; assay type: functional, organism-based; procedure, shortened: as §1
Albumin = Albumin (Homo sapiens, UniProt P02768); test: Binding affinity to human serum albumin after 60 mins by ultrafiltration-based HPLC analysis; assay type: ADME
Procedure, shortened: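 Peptide in PBS pH 7.4 (100 μg ml−1) mixed with HSA (10 mg ml−1 in PBS), incubated 60 min at 37 °C. Ultrafiltration through 30 kDa cutoff filter, 30 min at 3500 rpm. Free compound in filtrate by HPLC. Membrane adsorption checked (<4%). Repeated three times.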

[4] = Half life in Sprague-Dawley rat plasma at 0.5 mL by LC-MS/MS analysis; assay type: ADME, cell-free
Procedure, shortened: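 Plasma from male Sprague-Dawley rats (200–250 g). Peptide in PBS pH 7.4 added to initial 1000 ng ml−1 and incubated at 37 °C for 48 h. Samples at 2, 4, 8, 12, 24, 36, 48 h precipitated with acetonitrile containing 2% formic acid, centrifuged, analysed by LC-MS/MS in MRM mode. Degradation curves in triplicate.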

Mus musculus [5] = test: Hypoglycemic activity in C57BL/6J m+/+ Lepr db mouse assessed as blood glucose level at 25 nmol/kg, ip pretreated for 30 mins followed by glucose challenge and measured after 15 mins by IPGTT; assay type: functional
Procedure, shortened: (§2)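 Male db/db mice (30–40 g, 9 weeks, n = 6) fasted 18 h. Saline or peptide 25 nmol kg−1 ip at −30 min, ip glucose 1 g kg−1 at 0 min. Tail-vein glucose by glucometer at −30, 0, 10, 15, 30, 45, 60, 120 min. Plasma insulin by mouse insulin ELISA. AUC0–120min for glucose and insulin calculated; means ± SD.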

Mus musculus [6] = test: Antidiabetic activity in C57BL/6J m+/+ Lepr db mouse assessed as plasma insulin level at 25 nmol/kg, ip pretreated for 30 mins followed by glucose challenge and measured after 15 mins by ELISA; assay type: functional; procedure, shortened: as §2
Mus musculus [7] = test: Antidiabetic activity in C57BL/6J m+/+ Lepr db mouse assessed as increase in plasma insulin AUC (0 to 120 mins) at 25 nmol/kg, ip pretreated for 30 mins followed by glucose challenge by ELISA; assay type: functional, organism-based; procedure, shortened: as §2

Chain of Albumin (P02768 whole entry): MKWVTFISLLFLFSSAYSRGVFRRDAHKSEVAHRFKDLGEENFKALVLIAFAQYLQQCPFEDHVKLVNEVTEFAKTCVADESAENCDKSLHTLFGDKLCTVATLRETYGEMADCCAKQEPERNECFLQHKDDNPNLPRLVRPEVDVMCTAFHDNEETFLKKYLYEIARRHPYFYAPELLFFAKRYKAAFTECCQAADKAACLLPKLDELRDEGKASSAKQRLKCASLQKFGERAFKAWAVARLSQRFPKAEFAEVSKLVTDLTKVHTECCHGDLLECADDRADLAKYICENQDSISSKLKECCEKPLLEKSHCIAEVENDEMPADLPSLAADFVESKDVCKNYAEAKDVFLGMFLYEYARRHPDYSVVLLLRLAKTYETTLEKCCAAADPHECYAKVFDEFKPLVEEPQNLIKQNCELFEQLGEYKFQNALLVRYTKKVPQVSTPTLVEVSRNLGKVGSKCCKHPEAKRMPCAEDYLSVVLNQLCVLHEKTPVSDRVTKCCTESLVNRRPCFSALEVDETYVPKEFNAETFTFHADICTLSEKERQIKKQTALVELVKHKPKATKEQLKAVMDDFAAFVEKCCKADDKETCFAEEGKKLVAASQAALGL
Chain of Glucagon-like peptide 1 receptor (P43220 whole entry): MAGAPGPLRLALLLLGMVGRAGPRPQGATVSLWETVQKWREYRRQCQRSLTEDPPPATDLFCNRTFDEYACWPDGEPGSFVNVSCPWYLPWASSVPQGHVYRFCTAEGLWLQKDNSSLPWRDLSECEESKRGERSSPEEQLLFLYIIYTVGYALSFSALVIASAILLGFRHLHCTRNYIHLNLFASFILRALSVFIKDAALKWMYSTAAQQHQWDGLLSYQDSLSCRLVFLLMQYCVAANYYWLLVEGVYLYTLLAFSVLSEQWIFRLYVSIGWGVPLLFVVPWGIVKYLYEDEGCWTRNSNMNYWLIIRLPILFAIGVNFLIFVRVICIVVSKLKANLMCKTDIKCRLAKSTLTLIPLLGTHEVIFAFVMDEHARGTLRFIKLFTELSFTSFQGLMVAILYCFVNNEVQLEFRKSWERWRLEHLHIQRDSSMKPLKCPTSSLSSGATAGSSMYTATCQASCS

Substance | pEC50 [1] | Activity (Mus musculus [2]) | Activity (Mus musculus [3]) | fraction unbound at 1 h (Albumin; human serum albumin, read-out: PB (converted)) | half-life ([4]; Sprague-Dawley) | PB (Albumin; isolated protein, 1 h) | t1/2 [4] | Activity (Mus musculus [5]) | Activity (Mus musculus [6]) | Activity (Mus musculus [7])
H-HGEGTYTNDVTEYLEEEAAK([γGlu-Ahx-Mycophenolyl])EFIEWLIKGKPSSGAPPSKKKKKK-OH | 8.55 | Active | Active | 0.361 | 22.1 h | – | – | – | – | –
SEMAGLUTIDE [listing 1 of 2 here] | – | – | – | – | – | 97.8% | > 48 h | – | – | –
SEMAGLUTIDE [listing 2 of 2 here] | – | Active | Active | – | – | – | – | 1.1e+07 nmol/L | 17.2 mIU/L | Active
